The source made the active and inactive calls. The calls are words filed in the database; no cut-off is given here.
Key:
[1] = system: BT-474; experiment: Cytotoxicity against human BT474 cells assessed as inhibition of cell growth after 72 hrs by sulforhodamine B assay; format: functional, cell-based; conditions: BT-474, 72 h
Procedure, shortened: (§1)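 Cells grown in RPMI-1640 with 5% FBS and plated at 5.0×10^4/ml. Next day exposed to 0.5–5000 ng/ml for 3 days. Survival read by sulforhodamine B staining. IC50 taken from growth curves; mean of at least three determinations.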

[2] = biological target: Mast/stem cell growth factor receptor Kit (Homo sapiens, UniProt P10721); experiment: Inhibition of c-KIT phosphorylation (unknown origin) expressed in human NCI-H526 cells at 0.001 to 1 uM incubated for 2 hrs by Western blot method
[3] = biological target: T1, Receptor tyrosine-protein kinase erbB-2 (Homo sapiens, UniProt P04626); conditions: BT-474, 0.001 to 10 uM
[4] = system: BT-474; experiment: Induction of cell cycle arrest in human BT474 cells assessed as accumulation at G2/M phase at 10 uM incubated for 12 hrs by propidium iodide staining based flow cytometry (reference value: 14%); format: functional
[5] = system: BT-474; experiment: Induction of cell cycle arrest in human BT474 cells assessed as accumulation at G2/M phase at 0.01 uM incubated for 12 hrs by propidium iodide staining based flow cytometry (reference value: 14%); format: functional
[6] = system: BT-474; experiment: Induction of apoptosis in human BT474 cells at 0.01 uM incubated for 12 hrs by propidium iodide staining based flow cytometry (reference value: 1%); format: functional
[7] = system: BT-474; experiment: Induction of cell cycle arrest in human BT474 cells assessed as accumulation at G1 phase at 0.001 uM incubated for 12 hrs by propidium iodide staining based flow cytometry (reference value: 67%); format: functional
[8] = system: BT-474; experiment: Induction of cell cycle arrest in human BT474 cells assessed as accumulation at S phase at 0.1 uM incubated for 12 hrs by propidium iodide staining based flow cytometry (reference value: 19%); format: functional
[9] = system: MRC5; experiment: cells; conditions: Homo sapiens, MRC5, 72 h
[10] = system: BT-474; experiment: Induction of cell cycle arrest in human BT474 cells assessed as accumulation at G1 phase at 0.1 uM incubated for 12 hrs by propidium iodide staining based flow cytometry (reference value: 67%); format: functional
[11] = system: BT-474; experiment: Induction of apoptosis in human BT474 cells at 10 uM incubated for 12 hrs by propidium iodide staining based flow cytometry (reference value: 1%); format: functional
[12] = biological target: T1, Receptor tyrosine-protein kinase erbB-2; conditions: BT-474, 0.001 to 10 uM; remark: listed apart in the source
[13] = system: BT-474; experiment: Induction of apoptosis in human BT474 cells at 1 uM incubated for 12 hrs by propidium iodide staining based flow cytometry (reference value: 1%); format: functional
[14] = system: BT-474; experiment: Induction of cell cycle arrest in human BT474 cells assessed as accumulation at S phase at 10 uM incubated for 12 hrs by propidium iodide staining based flow cytometry (reference value: 19%); format: functional
[15] = system: BT-474; experiment: Induction of cell cycle arrest in human BT474 cells assessed as accumulation at S phase at 0.001 uM incubated for 12 hrs by propidium iodide staining based flow cytometry (reference value: 19%); format: functional
[16] = cells; conditions: Homo sapiens, SK-OV-3, 72 h
[17] = system: BT-474; experiment: Induction of cell cycle arrest in human BT474 cells assessed as accumulation at S phase at 0.01 uM incubated for 12 hrs by propidium iodide staining based flow cytometry (reference value: 19%); format: functional
[18] = biological target: Platelet-derived growth factor receptor beta (Homo sapiens, UniProt P09619); experiment: Inhibition of PDGFRbeta phosphorylation (unknown origin) expressed in human U87MG cells at 0.001 to 1 uM incubated for 2 hrs by Western blot method; conditions: U-87MG ATCC
[19] = system: BT-474; experiment: Induction of cell cycle arrest in human BT474 cells assessed as accumulation at G1 phase at 0.01 uM incubated for 12 hrs by propidium iodide staining based flow cytometry (reference value: 67%); format: functional
[20] = system: BT-474; experiment: Induction of cell cycle arrest in human BT474 cells assessed as accumulation at G2/M phase at 1 uM incubated for 12 hrs by propidium iodide staining based flow cytometry (reference value: 14%); format: functional
[21] = system: MDA-MB-231; experiment: cells; conditions: Homo sapiens, MDA-MB-231, 72 h
[22] = system: NCI-H460; experiment: cells; conditions: Homo sapiens, NCI-H460, 72 h
[23] = system: A-431; experiment: Cytotoxicity against human A431 cells assessed as inhibition of cell growth after 72 hrs by sulforhodamine B assay; format: functional, cell-based; conditions: A-431, 72 h; procedure, shortened: as §1
[24] = Cytotoxicity against human SKBR3 cells assessed as inhibition of cell growth after 72 hrs by sulforhodamine B assay; format: functional, cell-based; conditions: SK-BR-3, 72 h; procedure, shortened: as §1
[25] = system: BT-474; experiment: Induction of cell cycle arrest in human BT474 cells assessed as accumulation at G2/M phase at 0.1 uM incubated for 12 hrs by propidium iodide staining based flow cytometry (reference value: 14%); format: functional
[26] = system: Mus musculus; experiment: Toxicity in human Calu3 cells xenografted BALB/cA mouse assessed as body weight loss at 100 mg/kg, po measured every other day for 21 days; format: organism-based, Calu-3; design: dose 100 mg/kg, route oral; conditions: in vivo, 504 h
Procedure, shortened: (§2)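 Female BALB/cA nude mice, 6–7 weeks old, implanted s.c. on the mid-right flank with 2×10^6 Calu-3 cells in 0.2 ml PBS. At 60–150 mm³ tumour volume, mice randomised into six per treatment group (twelve vehicle controls). Oral dosing in 0.5% CMC aqueous solution with 0.1% Tween-80. Body weight recorded every other day for 21 d.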

[27] = Antitumor activity against human Calu3 cells xenografted in BALB/cA mouse assessed as tumor growth inhibition at 200 mg/kg, po; format: functional; conditions: Calu-3, read-out: TGI
Procedure, shortened: (§3)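 Female BALB/cA nude mice, 6–7 weeks old, implanted s.c. on midright side with 2×10^6 Calu-3 cells in 0.2 ml PBS. Grouped at 60–150 mm³ tumour volume (6 per treated group, 12 vehicle). Oral dosing in 0.5% CMC with 0.1% Tween-80. Caliper volume = L×W²×0.5; inhibition = (1 − T/C)×100% on relative tumour volume; weight tracked for 21 d.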

[28] = system: BT-474; experiment: Induction of cell cycle arrest in human BT474 cells assessed as accumulation at S phase at 1 uM incubated for 12 hrs by propidium iodide staining based flow cytometry (reference value: 19%); format: functional
[29] = biological target: Vascular endothelial growth factor receptor 2 (Homo sapiens, UniProt P35968); experiment: Inhibition of KDR phosphorylation (unknown origin) expressed in human HUVEC at 0.001 to 1 uM incubated for 2 hrs by Western blot method
[30] = system: BT-474; experiment: Induction of apoptosis in human BT474 cells at 0.1 uM incubated for 12 hrs by propidium iodide staining based flow cytometry (reference value: 1%); format: functional
[31] = biological target: T1, Receptor tyrosine-protein kinase erbB-2; conditions: BT-474, 0.001 to 10 uM; remark: listed apart in the source
[32] = system: BT-474; experiment: Induction of cell cycle arrest in human BT474 cells assessed as accumulation at G2/M phase at 0.001 uM incubated for 12 hrs by propidium iodide staining based flow cytometry (reference value: 14%); format: functional
[33] = system: Mus musculus; experiment: Toxicity in human Calu3 cells xenografted BALB/cA mouse assessed as body weight loss at 200 mg/kg, po measured every other day for 21 days; format: organism-based, Calu-3; design: dose 200 mg/kg, route oral; conditions: in vivo, 504 h; procedure, shortened: as §2
[34] = system: BT-474; experiment: Induction of apoptosis in human BT474 cells at 0.001 uM incubated for 12 hrs by propidium iodide staining based flow cytometry (reference value: 1%); format: functional
[35] = system: BT-474; experiment: Induction of cell cycle arrest in human BT474 cells assessed as accumulation at G1 phase at 1 uM incubated for 12 hrs by propidium iodide staining based flow cytometry (reference value: 67%); format: functional
[36] = system: MCF7; experiment: Cytotoxicity against human MCF7 cells assessed as inhibition of cell growth after 72 hrs by sulforhodamine B assay; format: functional, cell-based; conditions: MCF7, 72 h; procedure, shortened: as §1
[37] = system: MDA-MB-453; experiment: cells; conditions: Homo sapiens, MDA-MB-453, 72 h
[38] = system: BT-474; experiment: Induction of cell cycle arrest in human BT474 cells assessed as accumulation at G1 phase at 10 uM incubated for 12 hrs by propidium iodide staining based flow cytometry (reference value: 67%); format: functional
[39] = Antitumor activity against human Calu3 cells xenografted in BALB/cA mouse assessed as tumor growth inhibition at 100 mg/kg, po; format: functional; conditions: Calu-3, read-out: TGI; procedure, shortened: as §3
[40] = cells; conditions: Homo sapiens, Calu-3, 72 h

T1 sequence (P04626 whole entry): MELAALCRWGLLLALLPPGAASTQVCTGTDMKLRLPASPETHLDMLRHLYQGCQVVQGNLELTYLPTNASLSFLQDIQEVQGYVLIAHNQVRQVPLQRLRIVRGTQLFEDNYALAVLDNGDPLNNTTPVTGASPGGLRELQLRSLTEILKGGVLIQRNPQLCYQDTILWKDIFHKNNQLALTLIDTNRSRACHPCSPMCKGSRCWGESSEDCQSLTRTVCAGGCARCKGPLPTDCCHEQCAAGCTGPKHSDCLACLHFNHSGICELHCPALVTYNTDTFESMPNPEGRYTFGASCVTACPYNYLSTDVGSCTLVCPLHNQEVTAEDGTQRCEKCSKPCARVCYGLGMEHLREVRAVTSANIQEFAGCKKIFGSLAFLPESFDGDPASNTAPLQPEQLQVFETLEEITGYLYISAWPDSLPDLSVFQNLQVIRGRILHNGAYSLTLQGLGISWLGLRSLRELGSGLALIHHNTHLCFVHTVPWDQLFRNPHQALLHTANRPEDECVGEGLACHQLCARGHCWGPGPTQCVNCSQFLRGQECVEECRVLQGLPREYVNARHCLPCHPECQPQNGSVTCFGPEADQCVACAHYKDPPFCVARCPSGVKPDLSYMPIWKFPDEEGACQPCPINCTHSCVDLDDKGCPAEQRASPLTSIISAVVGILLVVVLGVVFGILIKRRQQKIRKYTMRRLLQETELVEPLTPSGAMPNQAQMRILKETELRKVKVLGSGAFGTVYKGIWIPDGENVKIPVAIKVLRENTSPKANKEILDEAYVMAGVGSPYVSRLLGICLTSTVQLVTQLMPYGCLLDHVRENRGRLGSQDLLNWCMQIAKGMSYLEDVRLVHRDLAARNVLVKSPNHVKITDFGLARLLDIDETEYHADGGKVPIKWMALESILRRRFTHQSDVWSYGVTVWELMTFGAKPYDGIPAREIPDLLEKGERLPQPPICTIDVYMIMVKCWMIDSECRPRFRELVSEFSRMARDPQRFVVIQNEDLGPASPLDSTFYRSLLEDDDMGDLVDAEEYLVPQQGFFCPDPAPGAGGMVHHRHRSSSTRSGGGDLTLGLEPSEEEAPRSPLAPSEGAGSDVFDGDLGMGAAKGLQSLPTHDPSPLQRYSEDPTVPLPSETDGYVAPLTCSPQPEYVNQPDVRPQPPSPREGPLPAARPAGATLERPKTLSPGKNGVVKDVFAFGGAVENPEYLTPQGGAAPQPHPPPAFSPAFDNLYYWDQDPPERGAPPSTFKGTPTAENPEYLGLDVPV
Mast/stem cell growth factor receptor Kit, sequence (P10721 whole entry): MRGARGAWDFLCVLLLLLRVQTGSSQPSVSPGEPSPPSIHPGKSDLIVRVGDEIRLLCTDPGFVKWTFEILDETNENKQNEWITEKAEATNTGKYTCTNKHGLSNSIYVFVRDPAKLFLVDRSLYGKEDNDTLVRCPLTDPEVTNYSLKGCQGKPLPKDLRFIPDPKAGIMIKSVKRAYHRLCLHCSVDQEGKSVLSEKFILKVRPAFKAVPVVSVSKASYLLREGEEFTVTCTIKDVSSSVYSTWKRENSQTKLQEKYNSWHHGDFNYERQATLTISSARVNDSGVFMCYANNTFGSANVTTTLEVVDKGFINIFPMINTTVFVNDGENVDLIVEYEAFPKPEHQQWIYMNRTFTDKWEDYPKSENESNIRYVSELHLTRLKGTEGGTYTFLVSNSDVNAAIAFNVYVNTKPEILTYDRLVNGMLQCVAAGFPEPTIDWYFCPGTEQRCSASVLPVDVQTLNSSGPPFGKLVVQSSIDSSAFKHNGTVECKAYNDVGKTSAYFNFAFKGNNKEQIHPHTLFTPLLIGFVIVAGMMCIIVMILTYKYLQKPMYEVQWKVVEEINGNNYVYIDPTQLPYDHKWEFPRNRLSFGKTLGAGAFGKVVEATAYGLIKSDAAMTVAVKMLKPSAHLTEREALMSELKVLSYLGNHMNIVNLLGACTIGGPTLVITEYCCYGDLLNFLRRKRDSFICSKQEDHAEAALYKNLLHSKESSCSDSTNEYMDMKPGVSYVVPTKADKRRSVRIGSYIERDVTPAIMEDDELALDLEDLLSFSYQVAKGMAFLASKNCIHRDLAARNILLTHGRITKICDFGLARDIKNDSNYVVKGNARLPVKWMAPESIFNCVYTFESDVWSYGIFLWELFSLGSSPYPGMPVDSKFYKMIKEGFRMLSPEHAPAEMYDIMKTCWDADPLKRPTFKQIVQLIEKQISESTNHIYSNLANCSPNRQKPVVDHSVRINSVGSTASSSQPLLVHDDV
Platelet-derived growth factor receptor beta, sequence (P09619 whole entry): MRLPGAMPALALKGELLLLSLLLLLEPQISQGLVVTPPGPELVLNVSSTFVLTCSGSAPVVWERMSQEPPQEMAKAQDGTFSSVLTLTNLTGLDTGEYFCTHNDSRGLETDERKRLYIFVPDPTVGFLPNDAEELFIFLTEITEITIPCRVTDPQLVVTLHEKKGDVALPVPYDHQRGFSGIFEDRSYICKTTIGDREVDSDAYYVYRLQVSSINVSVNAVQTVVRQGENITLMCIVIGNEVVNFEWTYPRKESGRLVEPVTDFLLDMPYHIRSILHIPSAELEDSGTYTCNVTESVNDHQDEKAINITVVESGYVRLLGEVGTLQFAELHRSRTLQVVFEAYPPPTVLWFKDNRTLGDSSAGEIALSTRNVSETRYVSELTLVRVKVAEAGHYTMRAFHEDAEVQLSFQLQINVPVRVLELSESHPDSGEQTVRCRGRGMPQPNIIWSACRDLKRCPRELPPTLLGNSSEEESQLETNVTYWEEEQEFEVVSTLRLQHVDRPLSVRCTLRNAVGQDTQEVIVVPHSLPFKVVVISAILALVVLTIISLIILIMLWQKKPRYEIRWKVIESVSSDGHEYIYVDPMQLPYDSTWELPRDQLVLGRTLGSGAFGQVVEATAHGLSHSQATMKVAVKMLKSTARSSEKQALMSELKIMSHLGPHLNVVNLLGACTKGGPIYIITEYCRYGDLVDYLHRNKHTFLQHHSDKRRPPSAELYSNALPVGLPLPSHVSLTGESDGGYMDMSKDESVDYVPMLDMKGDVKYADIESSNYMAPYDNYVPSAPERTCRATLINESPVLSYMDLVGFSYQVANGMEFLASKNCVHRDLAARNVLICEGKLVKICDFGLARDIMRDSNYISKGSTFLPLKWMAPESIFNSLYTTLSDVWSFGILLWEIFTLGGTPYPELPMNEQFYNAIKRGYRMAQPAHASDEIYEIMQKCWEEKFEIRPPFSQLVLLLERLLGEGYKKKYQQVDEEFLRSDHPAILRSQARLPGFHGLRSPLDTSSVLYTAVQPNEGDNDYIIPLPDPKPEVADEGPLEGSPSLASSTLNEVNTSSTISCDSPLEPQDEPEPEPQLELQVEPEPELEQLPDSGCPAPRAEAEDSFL
Vascular endothelial growth factor receptor 2, sequence (P35968 whole entry): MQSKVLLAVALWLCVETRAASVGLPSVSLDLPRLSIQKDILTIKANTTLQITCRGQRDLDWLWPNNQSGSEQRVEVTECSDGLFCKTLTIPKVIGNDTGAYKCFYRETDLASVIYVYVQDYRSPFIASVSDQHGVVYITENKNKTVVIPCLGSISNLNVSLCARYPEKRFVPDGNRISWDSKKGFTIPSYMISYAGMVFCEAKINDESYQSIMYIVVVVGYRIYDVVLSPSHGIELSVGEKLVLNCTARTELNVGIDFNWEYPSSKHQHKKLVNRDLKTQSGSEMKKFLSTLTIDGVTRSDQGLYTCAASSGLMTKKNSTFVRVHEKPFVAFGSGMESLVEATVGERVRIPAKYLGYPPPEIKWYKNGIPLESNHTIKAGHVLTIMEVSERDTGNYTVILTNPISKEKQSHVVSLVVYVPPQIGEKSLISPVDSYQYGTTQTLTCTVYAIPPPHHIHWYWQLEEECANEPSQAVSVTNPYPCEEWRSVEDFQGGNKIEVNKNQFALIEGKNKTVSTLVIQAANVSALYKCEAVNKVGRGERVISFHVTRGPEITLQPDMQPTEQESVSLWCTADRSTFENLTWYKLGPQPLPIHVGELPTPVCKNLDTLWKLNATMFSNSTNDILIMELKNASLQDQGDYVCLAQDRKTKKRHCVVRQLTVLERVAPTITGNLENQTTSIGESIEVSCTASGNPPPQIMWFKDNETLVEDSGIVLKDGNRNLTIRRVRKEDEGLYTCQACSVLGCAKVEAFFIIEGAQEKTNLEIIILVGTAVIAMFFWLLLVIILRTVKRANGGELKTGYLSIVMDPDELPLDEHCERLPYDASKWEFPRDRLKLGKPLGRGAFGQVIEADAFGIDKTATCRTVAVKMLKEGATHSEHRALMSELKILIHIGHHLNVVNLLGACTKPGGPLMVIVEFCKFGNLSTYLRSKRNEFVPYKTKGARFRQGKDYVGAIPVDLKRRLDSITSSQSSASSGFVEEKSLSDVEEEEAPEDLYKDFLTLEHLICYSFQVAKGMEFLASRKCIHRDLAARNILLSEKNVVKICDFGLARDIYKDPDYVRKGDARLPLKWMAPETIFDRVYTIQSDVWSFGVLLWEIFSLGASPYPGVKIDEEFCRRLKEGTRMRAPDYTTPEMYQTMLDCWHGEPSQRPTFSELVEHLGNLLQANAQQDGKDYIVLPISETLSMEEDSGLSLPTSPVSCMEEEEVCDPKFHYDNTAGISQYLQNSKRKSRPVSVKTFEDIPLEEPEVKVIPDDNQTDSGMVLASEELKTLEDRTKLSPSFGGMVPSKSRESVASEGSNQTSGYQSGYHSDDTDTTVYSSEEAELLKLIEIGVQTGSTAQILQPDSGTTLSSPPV

Which results are given for `CS(=O)(=O)CCNCc1ccc(-c2ccc3ncnc(Nc4ccc(OCc5cccc(F)c5)c(Cl)c4)c3c2)o1` [LAPATINIB]?
IC50 [1]: 0.0639 µM; inhibition [2]: inactive; inhibition [3]: Active; Activity [4]: 11%; Activity [5]: 11%; Activity [6]: 1%; Activity [7]: 71%; Activity [8]: 6%; IC50 [9]: > 100 µM; Activity [10]: 84%; Activity [11]: 13%; inhibition [12]: Active; Activity [13]: 6%; Activity [14]: 8%; Activity [15]: 15%; IC50 [16]: 0.59 µM; Activity [17]: 7%; inhibition [18]: inactive; Activity [19]: 82%; Activity [20]: 10%; IC50 [21]: > 100 µM; IC50 [22]: > 100 µM; IC50 [23]: 0.643 µM; IC50 [24]: 0.0301 µM; Activity [25]: 10%; Activity [26]: Non-toxic; inhibition in vivo at 200 mg/kg [27]: 70%; Activity [28]: 6%; inhibition [29]: inactive; Activity [30]: 4%; inhibition [31]: Active; Activity [32]: 14%; Activity [33]: Non-toxic; Activity [34]: 1%; Activity [35]: 84%; IC50 [36]: 8.47 µM; IC50 [37]: 0.19 µM; Activity [38]: 81%; inhibition in vivo at 100 mg/kg [39]: 56%; IC50 [40]: 0.23 µM
